Results on two molecules are retold here after publication PMC3496770 (Journal of chromatography. A, 2012).

For data set [1] the following is noted: measured by this polymer-water method; cited from earlier work.
The nature of data set [2]: Determination of log Ppw and pKa by polymer film. It counts as physicochemical. The following applies: both UHPLC and plate reader; p>0.05. In outline: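 The solute, in 20 mM phosphate-citrate, 20 mM phosphate or TFA buffers (pH 0.9–10.0), was added over the films and shaken at 500 rpm, 25 °C, to equilibrium. The aqueous supernatant was quantified by C18 UHPLC or plate-reader UV at 343 nm. Dpw came from initial versus equilibrium aqueous concentration and phase ratio. Ppw and pKa were derived across pH. Duplicates, SEM.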

Each structure is given as a SMILES string.

As to `Clc1ccc(COC(Cn2ccnc2)c2ccc(Cl)cc2Cl)cc1` (centres unmarked) [econazole], in data set [1], the “log P” value is 4.83.

In the case of `CC1=CC(c2ccccc2)=NS(=O)(=O)N1` [2H-1,2,6-thiadiazine, 3-methyl-5-phenyl-, 1,1-dioxide], the “Ppw− (conditional partition coefficient of the anionic form)” value in data set [2] is given as “statistically zero”.
